Test results: ChEMBL document CHEMBL1649165, “Activity profile in vitro of micafungin against Spanish clinical isolates of common and emerging species of yeasts and molds” (2009)
In brackets after ≈: the same amount, converted by molar mass.

Legend:
Format in all cases: functional
[1] = tested on: Geotrichum candidum; assay: Antimicrobial activity against Galactomyces geotrichum by broth microdilution method
[2] = tested on: Trichosporon dermatis; assay: Antimicrobial activity against Trichosporon dermatis by broth microdilution method; details: Cutaneotrichosporon dermatis
Procedure, shortened: (§1)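 Nonfermentative yeast clinical isolates (Rhodotorula, Trichosporon) tested by broth microdilution. The EUCAST yeast recommendations were followed strictly, with one minor modification to improve growth. MIC was read as the endpoint.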

[3] = tested on: [Candida] intermedia; assay: Antimicrobial activity against Candida intermedia by broth microdilution method; details: Sungouiella intermedia
Procedure, shortened: (§2)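 Clinical isolates from human patients, tested by broth microdilution using the AFST-EUCAST reference procedure for fermentative yeasts. The MIC was read per that reference method.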

[4] = tested on: Aspergillus niger; assay: Antimicrobial activity against Aspergillus niger by broth microdilution method
Procedure, shortened: (§3)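 Clinical mould isolates, tested by broth microdilution using the AFST-EUCAST reference method for filamentous fungi. For echinocandins, the endpoint was the minimum effective concentration: the lowest drug concentration giving aberrant hyphal growth, read with an inverted microscope.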

[5] = tested on: Candida parapsilosis; assay: Antimicrobial activity against Candida parapsilosis by broth microdilution method; details: Lodderomyces parapsilosis; procedure, shortened: as §2
[6] = tested on: Kluyveromyces marxianus; assay: Antimicrobial activity against Candida kefyr by broth microdilution method; procedure, shortened: as §2
[7] = tested on: Aureobasidium pullulans; assay: Antimicrobial activity against Aureobasidium pullulans by broth microdilution method
[8] = tested on: Paecilomyces variotii; assay: Antimicrobial activity against Paecilomyces variotii by broth microdilution method
Procedure, shortened: (§4)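 Filamentous fungus clinical isolates tested by the AFST-EUCAST reference broth microdilution method for moulds. For echinocandins, the endpoint was the minimum effective concentration: the lowest drug concentration giving aberrant hyphal growth, read with an inverted microscope.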

[9] = tested on: Papiliotrema laurentii; assay: Antimicrobial activity against Cryptococcus laurentii by broth microdilution method
Procedure, shortened: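 Clinical isolates of nonfermentative yeasts, tested by broth microdilution following EUCAST recommendations. The only change from that method was a minor modification to improve growth.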

[10] = Antimicrobial activity against Rhizopus microsporus by broth microdilution method; procedure, shortened: as §4
[11] = tested on: Trichoderma; assay: Antimicrobial activity against Trichoderma spp. by broth microdilution method; procedure, shortened: as §4
[12] = tested on: Aspergillus ochraceus; assay: Antimicrobial activity against Aspergillus ochraceus by broth microdilution method; procedure, shortened: as §3
[13] = tested on: Aspergillus sclerotiorum; assay: Antimicrobial activity against Aspergillus sclerotiorum by broth microdilution method; procedure, shortened: as §3
[14] = tested on: Rhodotorula glutinis; assay: Antimicrobial activity against Rhodotorula glutinis by broth microdilution method; procedure, shortened: as §1
[15] = tested on: Magnusiomyces capitatus; assay: Antimicrobial activity against Dipodascus capitatus by broth microdilution method
[16] = tested on: Aspergillus flavus; assay: Antimicrobial activity against Aspergillus flavus by broth microdilution method; procedure, shortened: as §3
[17] = tested on: Lomentospora prolificans; assay: Antimicrobial activity against Scedosporium prolificans by broth microdilution method; procedure, shortened: as §4
[18] = tested on: Trichosporon ovoides; assay: Antimicrobial activity against Trichosporon ovoides by broth microdilution method; procedure, shortened: as §1
[19] = tested on: Yarrowia lipolytica; assay: Antimicrobial activity against Yarrowia lipolytica by broth microdilution method
[20] = tested on: Fusarium verticillioides; assay: Antimicrobial activity against Fusarium verticillioides by broth microdilution method; procedure, shortened: as §4
[21] = tested on: Alternaria alternata; assay: Antimicrobial activity against Alternaria alternata by broth microdilution method; procedure, shortened: as §3
[22] = tested on: Fusarium oxysporum; assay: Antimicrobial activity against Fusarium oxysporum by broth microdilution method; procedure, shortened: as §3
[23] = tested on: Diutina rugosa; assay: Antimicrobial activity against Candida rugosa by broth microdilution method; procedure, shortened: as §2
[24] = tested on: Aspergillus glaucus; assay: Antimicrobial activity against Aspergillus glaucus by broth microdilution method; procedure, shortened: as §3
[25] = tested on: Lewia infectoria; assay: Antimicrobial activity against Alternaria infectoria by broth microdilution method; procedure, shortened: as §3
[26] = tested on: Rhodotorula mucilaginosa; assay: Antimicrobial activity against Rhodotorula mucilaginosa by broth microdilution method; procedure, shortened: as §1
[27] = tested on: Aspergillus terreus; assay: Antimicrobial activity against Aspergillus terreus by broth microdilution method; procedure, shortened: as §3
[28] = tested on: Nakaseomyces glabratus; assay: Antimicrobial activity against Candida glabrata by broth microdilution method; procedure, shortened: as §2
[29] = tested on: Aspergillus nidulans; assay: Antimicrobial activity against Aspergillus nidulans by broth microdilution method; procedure, shortened: as §3
[30] = tested on: Wickerhamomyces anomalus; assay: Antimicrobial activity against Candida pelliculosa by broth microdilution method; details: Hansenula anomala; procedure, shortened: as §2
[31] = tested on: Rhizopus arrhizus; assay: Antimicrobial activity against Rhizopus oryzae by broth microdilution method; procedure, shortened: as §4
[32] = tested on: Penicillium; assay: Antimicrobial activity against Penicillium spp. by broth microdilution method; procedure, shortened: as §4
[33] = tested on: Aspergillus fumigatus; assay: Antimicrobial activity against Aspergillus fumigatus by broth microdilution method; procedure, shortened: as §3
[34] = tested on: Torulaspora delbrueckii; assay: Antimicrobial activity against Candida coliculosa by broth microdilution method; procedure, shortened: as §2
[35] = tested on: Meyerozyma guilliermondii; assay: Antimicrobial activity against Candida guilliermondii by broth microdilution method; procedure, shortened: as §2
[36] = tested on: Fusarium reticulatum; assay: Antimicrobial activity against Fusarium reticulatum by broth microdilution method; procedure, shortened: as §4
[37] = tested on: Fusarium equiseti; assay: Antimicrobial activity against Fusarium equiseti by broth microdilution method; procedure, shortened: as §3
[38] = tested on: Aspergillus sydowii; assay: Antimicrobial activity against Aspergillus sydowii by broth microdilution method; procedure, shortened: as §3
[39] = tested on: [Candida] inconspicua; assay: Antimicrobial activity against Candida inconspicua by broth microdilution method; details: Pichia inconspicua; procedure, shortened: as §2
[40] = tested on: Fusarium proliferatum; assay: Antimicrobial activity against Fusarium proliferatum by broth microdilution method; procedure, shortened: as §3
[41] = tested on: Hortaea werneckii; assay: Antimicrobial activity against Hortaea werneckii by broth microdilution method

Question: Which results are given for CCC(C)n1ncn(-c2ccc(N3CCN(c4ccc(OCC5COC(Cn6cncn6)(c6ccc(Cl)cc6Cl)O5)cc4)CC3)cc2)c1=O (configuration not stated) [ITRACONAZOLE]?
Answer: MIC50 [1]: 0.5 µg/mL (≈ 0.709 µM); MIC90 [1]: 2 µg/mL (≈ 2.83 µM); MIC50 [2]: 0.5 µg/mL (≈ 0.709 µM); MIC90 [2]: > 8 µg/mL; MIC50 [3]: 0.12 µg/mL (≈ 0.17 µM); MIC90 [3]: > 8 µg/mL; MIC50 [4]: 1 µg/mL (≈ 1.42 µM); MIC90 [4]: > 8 µg/mL; MIC50 [5]: 0.02 µg/mL (≈ 0.0283 µM); MIC90 [5]: 0.03 µg/mL (≈ 0.0425 µM); MIC50 [6]: 0.02 µg/mL (≈ 0.0283 µM); MIC90 [6]: 0.06 µg/mL (≈ 0.085 µM); MIC50 [7]: 0.12 µg/mL (≈ 0.17 µM); MIC90 [7]: > 8 µg/mL; MIC50 [8]: 0.06 µg/mL (≈ 0.085 µM); MIC90 [8]: 0.25 µg/mL (≈ 0.354 µM); MIC50 [9]: 0.5 µg/mL (≈ 0.709 µM); MIC90 [9]: > 8 µg/mL; MIC50 [10]: > 8 µg/mL; MIC90 [10]: > 8 µg/mL; MIC50 [11]: > 8 µg/mL; MIC90 [11]: > 8 µg/mL; MIC50 [12]: 0.5 µg/mL (≈ 0.709 µM); MIC90 [12]: > 8 µg/mL; MIC50 [13]: 0.5 µg/mL (≈ 0.709 µM); MIC90 [13]: > 8 µg/mL; MIC50 [14]: 0.5 µg/mL (≈ 0.709 µM); MIC90 [14]: > 8 µg/mL; MIC50 [15]: 0.25 µg/mL (≈ 0.354 µM); MIC90 [15]: 0.5 µg/mL (≈ 0.709 µM); MIC50 [16]: 0.25 µg/mL (≈ 0.354 µM); MIC90 [16]: 0.5 µg/mL (≈ 0.709 µM); MIC50 [17]: > 8 µg/mL; MIC90 [17]: > 8 µg/mL; MIC50 [18]: 0.5 µg/mL (≈ 0.709 µM); MIC90 [18]: > 8 µg/mL; MIC50 [19]: 0.5 µg/mL (≈ 0.709 µM); MIC90 [19]: > 8 µg/mL; MIC50 [20]: > 8 µg/mL; MIC90 [20]: > 8 µg/mL; MIC50 [21]: 0.5 µg/mL (≈ 0.709 µM); MIC90 [21]: > 8 µg/mL; MIC50 [22]: > 8 µg/mL; MIC90 [22]: > 8 µg/mL; MIC50 [23]: 0.12 µg/mL (≈ 0.17 µM); MIC90 [23]: > 8 µg/mL; MIC50 [24]: 0.5 µg/mL (≈ 0.709 µM); MIC90 [24]: > 8 µg/mL; MIC50 [25]: 2 µg/mL (≈ 2.83 µM); MIC90 [25]: > 8 µg/mL; MIC50 [26]: 8 µg/mL (≈ 11.3 µM); MIC90 [26]: > 8 µg/mL; MIC50 [27]: 0.25 µg/mL (≈ 0.354 µM); MIC90 [27]: 0.5 µg/mL (≈ 0.709 µM); MIC50 [28]: 0.25 µg/mL (≈ 0.354 µM); MIC90 [28]: 1 µg/mL (≈ 1.42 µM); MIC50 [29]: 0.25 µg/mL (≈ 0.354 µM); MIC90 [29]: 0.5 µg/mL (≈ 0.709 µM); MIC50 [30]: 0.12 µg/mL (≈ 0.17 µM); MIC90 [30]: > 8 µg/mL; MIC50 [31]: 4 µg/mL (≈ 5.67 µM); MIC90 [31]: > 8 µg/mL; MIC50 [32]: 0.5 µg/mL (≈ 0.709 µM); MIC90 [32]: > 8 µg/mL; MIC50 [33]: 0.25 µg/mL (≈ 0.354 µM); MIC90 [33]: 0.5 µg/mL (≈ 0.709 µM); MIC50 [34]: 0.12 µg/mL (≈ 0.17 µM); MIC90 [34]: > 8 µg/mL; MIC50 [35]: 0.25 µg/mL (≈ 0.354 µM); MIC90 [35]: > 8 µg/mL; MIC50 [36]: > 8 µg/mL; MIC90 [36]: > 8 µg/mL; MIC50 [37]: > 8 µg/mL; MIC90 [37]: > 8 µg/mL; MIC50 [38]: 0.5 µg/mL (≈ 0.709 µM); MIC90 [38]: > 8 µg/mL; MIC50 [39]: 0.12 µg/mL (≈ 0.17 µM); MIC90 [39]: > 8 µg/mL; MIC50 [40]: > 8 µg/mL; MIC90 [40]: > 8 µg/mL; MIC50 [41]: 0.12 µg/mL (≈ 0.17 µM); MIC90 [41]: > 8 µg/mL
